Experimental data: ChEMBL document CHEMBL4808178 (J Med Chem, 2021)
Activity calls are given as the source filed them. No cut-off for these calls is given here.

What was measured:
HCT-116 [1] = assay: Induction of cell cycle arrest in human HCT116 cells assessed as accumulation at G2/M phase at 20 uM after 24 hrs by propidium iodide-staining based flow cytometry (reference value: 14.67%); assay type: functional
[2] = AUC(0 to t) in Sprague-Dawley rat at 25 mg/kg, po measured up to 48 hrs by LC-MS/MS analysis; assay type: ADME, organism-based; design: route oral, dose 25 mg/kg, time <=48; conditions: in vivo
Method in brief: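 Overnight-fasted male SD rats (about 250−270 g), three per group, single oral 25 mg/kg; test compound suspended in 5% CMC-Na, control as sodium salt in phosphate buffer. Blood sampled 0.25–48 h, plasma by centrifugation, stored −40 °C, quantified by LC−MS/MS against plasma standard curve (3–3000 ng/mL) with internal standard; model-fitted PK parameters.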

HT-29 = assay: Cytotoxicity against human HT-29 cells assessed as reduction in cell viability incubated for 72 hrs by MTT assay; assay type: functional, cell-based; conditions: HT-29, 72 h
HCT-116 [3] = assay: Induction of apoptosis in human HCT116 cells assessed as upregulation of cleaved caspase 9 level at 20 uM incubated for 24 hrs by Western blot analysis; assay type: functional, cell-based
Method in brief: (§1)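 HCT-116 cells at 2 × 10⁵ cells/mL in DMEM/10% FBS, grown 12 h at 37 °C, then treated 24 h (vehicle DMSO). Lysates quantified by BCA, run on 10% SDS-PAGE, PVDF transfer, blocked in 5% milk/TBST, primary antibodies 4 °C overnight, HRP secondary 2 h, chemiluminescent detection; normalized to β-actin, n = 3.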

HCT-116 [4] = assay: Induction of apoptosis in human HCT116 cells assessed as upregulation of cleaved PARP level at 20 uM incubated for 24 hrs by Western blot analysis; assay type: functional, cell-based; method in brief: as §1
[5] = biological target: T1, Aldehyde dehydrogenase 1A1 (Homo sapiens) (UniProt P00352); assay: Inhibition of ALDH1A1 in human HCT116 cells at 5 uM after 24 hrs by aldefluor staining based fluorescence analysis; assay type: cell-based; conditions: HCT-116
T1 sequence (whole entry): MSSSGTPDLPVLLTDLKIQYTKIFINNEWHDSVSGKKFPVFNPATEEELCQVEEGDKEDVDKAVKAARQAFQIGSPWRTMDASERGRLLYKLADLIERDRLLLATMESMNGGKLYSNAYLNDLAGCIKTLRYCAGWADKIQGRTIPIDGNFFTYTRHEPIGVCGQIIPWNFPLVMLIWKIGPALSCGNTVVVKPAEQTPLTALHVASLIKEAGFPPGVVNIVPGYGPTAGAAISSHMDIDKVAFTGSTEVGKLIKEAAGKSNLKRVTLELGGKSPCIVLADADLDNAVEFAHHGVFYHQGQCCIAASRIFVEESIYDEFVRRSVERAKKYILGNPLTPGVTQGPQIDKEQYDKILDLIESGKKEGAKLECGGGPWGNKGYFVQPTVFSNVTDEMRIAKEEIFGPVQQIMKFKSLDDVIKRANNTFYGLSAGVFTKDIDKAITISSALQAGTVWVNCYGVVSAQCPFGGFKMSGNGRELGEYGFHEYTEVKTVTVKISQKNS
Method in brief: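 HCT-116 cells, 2 × 10⁵/well, grown overnight at 37 °C, 5% CO₂, then treated 24 h (vehicle DMSO). Aldefluor staining read in FITC channel by FACS for proportion of ALDH⁺ cells; DEAB-pretreated cells set baseline fluorescence.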

HCT-116 [6] = assay: Induction of cell cycle arrest in human HCT116 cells assessed as accumulation at G0/G1 phase at 20 uM after 24 hrs by propidium iodide-staining based flow cytometry (reference value: 48.89%); assay type: functional
[7] = MRT(0 to t) in Sprague-Dawley rat at 25 mg/kg, po measured up to 48 hrs by LC-MS/MS analysis; assay type: ADME, organism-based; conditions: in vivo
Method in brief: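 Overnight-fasted male SD rats (250−270 g, n = 3/group), single oral 25 mg/kg in 5% CMC-Na (reference sodium salt in phosphate buffer); plasma at 0.25–48 h (12 timepoints), stored −40 °C; LC−MS/MS with internal-standard calibration 3–3000 ng/mL; parameters fitted by model.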

HCT-116 [8] = assay: Induction of apoptosis in human HCT116 cells assessed as early apoptotic cells at 5 uM after 24 hrs by annexin V-FITC/propidium iodide staining based flow cytometry (reference value: 1%); assay type: functional
L02 = assay: Cytotoxicity against human L02 cells assessed as reduction in cell viability incubated for 72 hrs by MTT assay; assay type: cell-based; conditions: L02, 72 h
Method in brief: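 About 5 × 10³ cells/well, seeded overnight at 37 °C, 5% CO₂, in DMEM or RPMI-1640 with 10% FBS and antibiotics. DMSO-dissolved compounds diluted in medium, exposure 72 h.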

[9] = biological target: T2, Ephrin type-A receptor 1 (Homo sapiens) (UniProt P21709); assay: Inhibition of EPHA1 (unknown origin) assessed as residual activity at 1 uM relative to control
T2 sequence (whole entry): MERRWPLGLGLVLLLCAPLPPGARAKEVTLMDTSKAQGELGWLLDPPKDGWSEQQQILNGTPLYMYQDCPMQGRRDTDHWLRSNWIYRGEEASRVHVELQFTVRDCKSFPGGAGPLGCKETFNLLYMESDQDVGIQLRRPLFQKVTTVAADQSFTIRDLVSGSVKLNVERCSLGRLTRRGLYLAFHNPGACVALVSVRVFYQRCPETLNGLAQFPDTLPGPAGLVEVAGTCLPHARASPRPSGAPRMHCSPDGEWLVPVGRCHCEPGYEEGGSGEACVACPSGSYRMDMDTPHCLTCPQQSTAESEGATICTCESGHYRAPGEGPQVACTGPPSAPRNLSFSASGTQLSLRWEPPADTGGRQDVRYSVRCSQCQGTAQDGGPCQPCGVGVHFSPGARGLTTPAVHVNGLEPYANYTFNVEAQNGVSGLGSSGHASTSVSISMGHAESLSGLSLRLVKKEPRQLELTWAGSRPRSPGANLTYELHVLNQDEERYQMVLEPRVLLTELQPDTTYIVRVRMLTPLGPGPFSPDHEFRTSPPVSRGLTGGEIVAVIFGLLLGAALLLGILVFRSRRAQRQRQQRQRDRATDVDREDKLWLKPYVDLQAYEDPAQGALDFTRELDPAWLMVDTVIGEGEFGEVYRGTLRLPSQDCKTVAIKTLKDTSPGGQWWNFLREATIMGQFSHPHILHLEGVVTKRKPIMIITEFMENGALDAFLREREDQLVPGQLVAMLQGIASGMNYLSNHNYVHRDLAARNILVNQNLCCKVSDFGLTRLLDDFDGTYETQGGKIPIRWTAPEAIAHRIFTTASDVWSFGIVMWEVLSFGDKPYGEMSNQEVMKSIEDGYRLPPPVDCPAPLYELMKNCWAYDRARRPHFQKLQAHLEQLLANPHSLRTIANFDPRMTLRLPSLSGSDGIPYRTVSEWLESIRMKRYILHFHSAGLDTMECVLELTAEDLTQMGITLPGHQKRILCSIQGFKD
Method in brief: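 Single-concentration screen at 1 μmol/L against a panel of 208 kinases, run as a commercial service; activity expressed relative to control.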

AUC(0-t) at 48 h [2]: 40500 ng·h/mL
inhibition [5]: 77%
MRT last at 48 h [7]: 6.21 h
Activity [9]: 45.2%
Structure (SMILES): O=C(NCCO)c1ccc2c(c1)nc(Nc1cccc(Cl)c1)c1ccncc12
Activity (HCT-116 [1]): 22.72%
IC50 (HT-29): 5.18 µM
Activity (HCT-116 [3]): Active
Activity (HCT-116 [4]): Active
Activity (HCT-116 [6]): 72.92%
Activity (HCT-116 [8]): 18%
IC50 (L02): 96.7 µM
